Measurements reported in PubChem BioAssay.
Records with an inconclusive call do not appear. The source made the active and inactive calls.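 Rule for the calls, unless noted: active = cell viability at or below a set limit in both duplicate runs, the limit being the all-compound median minus 4 SD (cut at about 23% in these data, passing the limit was not always enough); inconclusive = no clear call, values can overlap the other calls; inactive = the rest.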

Experiments:
[1] = OD615 S. cerevisiae growth inhibition, permissive medium, pilot counter-assay, permissive growth control for S. cerevisiae lifespan shortening project (AID 705;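 active = growth inhibition above 25% in both replicates, a cutoff set 3 SD above the mean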); details: OD615, 24 h, at 10 µM, active compounds read high
In short: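 assay system = Saccharomyces cerevisiae strain carrying genetically modified DeaD replicative-lifespan system | medium = SC raffinose/galactose permissive medium | dosing = 10 µM single dose, 0.25% DMSO | schedule = 24 h compound exposure at 30 °C after 4 h pre-growth | measured by = OD at 615 nm | read-out basis = growth inhibition from lowered OD615 after 24 h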

[2] = Restrictive medium S. cerevisiae growth inhibition, OD615, pilot screen of yeast lifespan reduction project, restrictive growth control (AID 706;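 active = growth inhibition above a set limit, 3 SD over mean compound inhibition, in both replicates, cut at about 43% in these data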;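 note: modified DeaD lifespan yeast strain shifted to restrictive glucose medium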); details: OD615, 48 h, at 10 µM, active compounds read high
In short: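 Buffer or medium: CSMM-D glucose medium. Material: genetically modified Saccharomyces cerevisiae, DeaD replicative lifespan assay strain. Times: 48 h compound exposure at 30 °C. Measured by: optical density at 615 nm.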

[3] = viability gain of MRP-1-high H69AR cells under doxorubicin, pilot screen, MRP-1 activator project, CellTiter-Glo, duplicate (AID 807;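 active = viability increase at or above a cutoff of the median across tested compounds plus 3 SD, cut at about 8.5% in these data, passing the limit was not always enough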;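 note: compound pretreatment 18-22 h then 72 h combined with doxorubicin; 0% = doxorubicin alone and 100% = vehicle without doxorubicin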); details: H69AR viability with doxorubicin, CellTiter-Glo luminescence; at 10 µM; active compounds read high
[4] = growth suppression of beta-catenin knockout HCT116, pilot screen, human colon tumor cells (AID 823); details: CellTiter-Glo, 60 h, at 10 µM, active compounds read low;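 note: 0% = wells killed by 20 µM Hyamine and 100% = untreated DMSO cell wells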
[5] = growth suppression of PTEN-deleted HCT116, pilot screen, cell-based, HCT116 clonal line, CellTiter-Glo (AID 824;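 active = viability at or below 27.92% in each of two runs, the all-compound median minus 4 SD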;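 note: 0% = 20 µM Hyamine control and 100% = vehicle cell control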); details: 60 h, at 10 µM, active compounds read low
[6] = inhibitors of the yeast RAM network, pilot screen, dse1pr::URA3 reporter, 5-FOA selection (AID 869;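 active = inhibition over a set limit, the all-compound mean plus 3 SD, in both replicate runs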;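 note: 0% = DMSO wells with no growth and 100% = 10 µM 1-NA-PP1 with full growth; RAM network block rescues cells from 5-FOA so hits raise OD615 growth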); details: S. cerevisiae dse1pr::URA3 5-FOA growth, OD615, 2 d; at 10 µM; active compounds read high; strain carries analog-sensitive mutant Cbk1 kinase
[7] = RAM signaling pathway blockade in yeast – S. cerevisiae, Pdr1DBD-CYC8 efflux-inhibited sensitized strain, primary screen (AID 1298;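 active = RAM network inhibition above 8.4% in each of two replicates, 3 SD over the compound average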;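 note: 0% = DMSO untreated cells without growth and 100% = 10 µM 1-NA-PP1 full growth; higher means more yeast growth rescued from 5-FOA killing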); details: S. cerevisiae cbk1-as DSE1-URA3 strain, 5-FOA growth OD615, 2 d; at 50 µM; active compounds read high

O=C(Nc1ccc(Br)cc1F)C1CCCN(S(=O)(=O)c2cnc[nH]2)C1 (stereo not drawn)
inactive: growth inhibition [1] 2.29% | growth inhibition [2] -10.9% | viability increase [3] 2.99% | viability [4] 92.2% | viability [5] 98% | inhibition [6] 0.905% | RAM network inhibition [7] 5.06%

Cc1noc(C)c1S(=O)(=O)N(CC(=O)Nc1ccc2c(c1)OCO2)c1ccc(C(C)C)cc1
inactive: growth inhibition [1] -5.59% | growth inhibition [2] -3.17% | viability increase [3] -3.69% | viability [4] 96.4% | viability [5] 93.5% | inhibition [6] 2.64% | RAM network inhibition [7] -0.06%

CCOC(=O)c1ccc2c(c1)NC(=O)C(N1CCN(c3ccc(OC)cc3)CC1)S2 (stereo not drawn)
inactive: growth inhibition [1] 0.455% | growth inhibition [2] -5.2% | viability increase [3] -7.1% | viability [4] 74.6% | viability [5] 51.8% | inhibition [6] 4.31% | RAM network inhibition [7] 6.45%

CC(C)(C)n1nc2c(c1NC(=O)Cc1ccc(F)cc1)CSC2
inactive: growth inhibition [1] 1.52% | growth inhibition [2] -7.53% | viability increase [3] -0.87% | viability [4] 94% | viability [5] 88.2% | inhibition [6] 2.36% | RAM network inhibition [7] 5.41%

COc1cc(CO)cc(Br)c1OCC(=O)O
inactive: growth inhibition [1] -2.25% | growth inhibition [2] -3.28% | viability increase [3] -1.45% | viability [4] 102% | viability [5] 92.5% | inhibition [6] 0.03% | RAM network inhibition [7] -1.46%

COCCCNC(=O)c1ccccc1Oc1ccccc1
inactive: growth inhibition [1] -8.28% | growth inhibition [2] -2.05% | viability increase [3] -1.39% | viability [4] 96.3% | viability [5] 97% | inhibition [6] 1.46% | RAM network inhibition [7] 1.58%

O=C(Nc1nc2c(s1)CCCC2)c1ccc(Br)o1
inactive: growth inhibition [1] 6.52% | growth inhibition [2] -10.8% | viability increase [3] -4.11% | viability [4] 62.4% | viability [5] 64.6% | inhibition [6] 1.8% | RAM network inhibition [7] 4.86%

CC1CCCCN1CCNC(=O)c1cc2c(=O)n(C)c3ccccc3c2n1C (stereo not drawn)
inactive: growth inhibition [1] -12.9% | growth inhibition [2] -9.04% | viability increase [3] -6.71% | viability [4] 78.9% | viability [5] 72.7% | inhibition [6] 2.5% | RAM network inhibition [7] 1.31%

Cc1ccc(C)c(C(=O)COC(=O)c2ccc(Br)o2)c1
inactive: growth inhibition [1] -12.9% | growth inhibition [2] -17.1% | viability increase [3] -0.26% | viability [4] 94.2% | viability [5] 86.2% | inhibition [6] 0.38% | RAM network inhibition [7] 1.4%

CC(C)(C)c1nnc2sc(SCC(=O)c3cccs3)nn2c1=O
inactive: growth inhibition [1] -4.01% | growth inhibition [2] -13.1% | viability increase [3] -6% | viability [4] 71.1% | viability [5] 81.8% | inhibition [6] 2.62% | RAM network inhibition [7] 5.25%

COc1ccc2c(c1OC)C(=O)OC2Nc1ccccn1 (stereo not drawn)
inactive: growth inhibition [1] 10.3% | growth inhibition [2] -7.84% | viability increase [3] -2.18% | viability [4] 102% | viability [5] 99.7% | inhibition [6] 1.34% | RAM network inhibition [7] 1.17%

O=C(NCCCn1ccnc1)c1cc(C2CC2)on1
inactive: growth inhibition [1] -14.9% | growth inhibition [2] -11.1% | viability increase [3] 0.19% | viability [4] 105% | viability [5] 103% | inhibition [6] 1.95% | RAM network inhibition [7] 6.12%

O=c1oc(-c2cc3ccccc3o2)nc2sc3c(c12)CCCC3
inactive: growth inhibition [1] -10.5% | growth inhibition [2] -6.6% | viability increase [3] 3.77% | viability [4] 74.4% | viability [5] 56.9% | inhibition [6] 2.1% | RAM network inhibition [7] 4.52%

COCC(C)N=Cc1c(O)[nH]c2ccccc12 (stereo not drawn)
inactive: growth inhibition [1] 0.585% | growth inhibition [2] 1.21% | viability increase [3] -2.38% | viability [4] 92.1% | viability [5] 97.5% | inhibition [6] 0.82% | RAM network inhibition [7] -1.18%

CC1CCCN(Cc2nc3c(c(=O)n(C)c(=O)n3C)n2Cc2c(F)cccc2Cl)C1 (stereo not drawn)
inactive: growth inhibition [1] -8.39% | growth inhibition [2] -6.31% | viability increase [3] -4.6% | viability [4] 84.4% | viability [5] 80.2% | inhibition [6] 1.09% | RAM network inhibition [7] 10.9%

CC(N=C1NS(=O)(=O)c2ccccc21)c1ccccc1 (stereo not drawn)
inactive: growth inhibition [1] 0.11% | growth inhibition [2] 1.27% | viability increase [3] 0.15% | viability [4] 103% | viability [5] 96.2% | inhibition [6] -0.16% | RAM network inhibition [7] 5.97%

CCOC(=O)c1c(C)c(-c2ccccc2)n(CC(=O)N2CCN(C)CC2)c1C
inactive: growth inhibition [1] -19% | growth inhibition [2] -24.2% | viability increase [3] -2.94% | viability [4] 102% | viability [5] 102% | inhibition [6] 2.83% | RAM network inhibition [7] 2.67%

CCOC(=O)C1CCCN(c2c(Nc3cccc(C)c3)c(=O)c2=O)C1 (stereo not drawn)
inactive: growth inhibition [1] -6.7% | growth inhibition [2] 2.08% | viability increase [3] -2.71% | viability [4] 104% | viability [5] 93.2% | inhibition [6] -0.555% | RAM network inhibition [7] 2.72%

O=S(=O)(c1cccs1)N1CCCc2ccccc21
inactive: growth inhibition [1] -13.1% | growth inhibition [2] -18.4% | viability increase [3] -2.75% | viability [4] 83.5% | viability [5] 83.8% | inhibition [6] 1.71% | RAM network inhibition [7] 3.38%

COc1ccc(CCNC(=O)CN2CCOc3ccccc32)cc1OC
inactive: growth inhibition [1] -23.7% | growth inhibition [2] 13.9% | viability increase [3] -6.27% | viability [4] 100% | viability [5] 96.8% | inhibition [6] 0.49% | RAM network inhibition [7] 1.27%

COc1ccc(C(=O)Nc2cccnc2)cc1S(=O)(=O)N1CCOCC1
inactive: growth inhibition [1] -8.01% | growth inhibition [2] -10.6% | viability increase [3] -0.17% | viability [4] 103% | viability [5] 99.1% | inhibition [6] 0.84% | RAM network inhibition [7] 0.46%

COc1ccc(OC)c2sc(NC(=O)c3ccc(Cl)s3)nc12
active: viability [4] 22% | viability [5] 13.8%
inactive: growth inhibition [1] -16.4% | growth inhibition [2] -10.6% | viability increase [3] -3.79% | inhibition [6] 3.47% | RAM network inhibition [7] 5.85%

CC(=NCc1ccccc1)C1=C(O)COC1=O
inactive: growth inhibition [1] 5.52% | growth inhibition [2] 8.4% | viability increase [3] -1.47% | viability [4] 100% | viability [5] 92.7% | inhibition [6] 1.06% | RAM network inhibition [7] 4.28%

O=C(c1ccc(-c2ccccc2)cc1)N1CCCC1
inactive: growth inhibition [1] 0.63% | growth inhibition [2] -4.7% | viability increase [3] 0.06% | viability [4] 94.9% | viability [5] 98.8% | inhibition [6] 0.02% | RAM network inhibition [7] 10.3%
